Results on one compound are retold here after ChEMBL document CHEMBL4665652, “Discovery of novel quinoline sulphonamide derivatives as potent, selective and orally active RORγ inverse agonists” (Bioorg Med Chem Lett, 2019).

A short description of series [1]: In vivo inverse agonist activity at RORgamma in MOG(35-55) peptide/PTX-induced mechanistic C57BL/6 mouse model assessed as anti-CD3 induced IL-10 level in serum at 100 mg/kg, po dosed for 5 days during MOG/PTX priming and followed by 45 mins prior to anti-CD3 challenge and measured after 2 hrs (reference value: -11%). It is filed as functional. The conditions noted are these: time 5 day. In outline: (§1)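 Mice immunized with mouse MOG35-55 peptide plus pertussis toxin. After 5 days, compound given orally as a suspension in methylcellulose 400cp + 1% poloxamer, 45 min before an anti-CD3 challenge. Circulating cytokines measured 2 h later. Comparison vs vehicle by Dunnett post test.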

A further series deals with Cytochrome P450 2C9 (Homo sapiens, UniProt P11712). Briefly: Drug metabolism assessed as CYP2C9 (unknown origin) mediated metabolite formation. It is filed as ADME.
Cytochrome P450 2C9, sequence (P11712 whole entry): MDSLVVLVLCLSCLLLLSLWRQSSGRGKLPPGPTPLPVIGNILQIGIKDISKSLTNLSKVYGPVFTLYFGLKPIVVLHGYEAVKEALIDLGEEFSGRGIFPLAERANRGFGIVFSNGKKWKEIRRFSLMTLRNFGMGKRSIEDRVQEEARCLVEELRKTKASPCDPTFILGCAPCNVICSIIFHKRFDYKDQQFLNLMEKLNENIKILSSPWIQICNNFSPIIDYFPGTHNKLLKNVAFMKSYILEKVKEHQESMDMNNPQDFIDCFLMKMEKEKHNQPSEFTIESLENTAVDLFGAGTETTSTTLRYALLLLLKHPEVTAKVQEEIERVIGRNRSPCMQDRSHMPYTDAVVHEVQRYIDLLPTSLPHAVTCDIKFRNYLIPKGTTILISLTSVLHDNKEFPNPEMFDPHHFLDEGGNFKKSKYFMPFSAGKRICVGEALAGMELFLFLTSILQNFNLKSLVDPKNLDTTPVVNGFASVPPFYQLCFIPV
Series [2] is described as follows: Ratio of Cmax in mouse at 30 mg/kg, po to Cmax in mouse at 10 mg/kg, po. Format: ADME, organism-based. The conditions noted are these: in vivo. In outline:
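Mice dosed orally with an ascending-dose series at 10, 30 and 100 mg/kg. Compound given as a suspension in 1% methylcellulose 400cp + 0.1% poloxamer. Plasma Tmax taken from the concentration profiles. The Cmax ratio is expressed relative to the 10 mg/kg dose.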

A short description of series [3]: In vivo inverse agonist activity at RORgamma in MOG(35-55) peptide/PTX-induced mechanistic C57BL/6 mouse model assessed as anti-CD3 induced IL-10 level in serum at 30 mg/kg, po dosed for 5 days during MOG/PTX priming and followed by 45 mins prior to anti-CD3 challenge and measured after 2 hrs (reference value: -11%). Format: functional. To be noted: time 5 day. The method, boiled down:
as §1

Series [4] concerns Mus musculus. Briefly: In vivo inverse agonist activity at RORgamma in po dosed MOG(35-55) peptide/PTX-induced mechanistic C57BL/6 mouse model assessed as anti-CD3 induced IL-17F level in serum dosed for 5 days during MOG/PTX priming and followed by 45 mins prior to anti-CD3 challenge and measured after 2 hrs relative to control. To be noted: dose mg/kg 10-100, time 5.0 day. It is filed as functional, organism-based. In outline: as §1

Series [5] is described as follows: In vivo inverse agonist activity at RORgamma in MOG(35-55) peptide/PTX-induced mechanistic C57BL/6 mouse model assessed as anti-CD3 induced IL-17F level in serum at 30 mg/kg, po dosed for 5 days during MOG/PTX priming and followed by 45 mins prior to anti-CD3 challenge and measured after 2 hrs relative to control. The conditions noted are these: time 5 day. Format: functional. In outline: as §1

A further series concerns the target CYP2C9 (Homo sapiens, UniProt P11712). Put plainly: Inhibition of CYP2C9 (unknown origin) at 1 uM relative to control. It is filed as ADME.
Series [6] is described as follows: Oral bioavailability in mouse at 10 mg/kg. It is filed as ADME, organism-based. To be noted: in vivo. In outline:
(§2)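 Mouse PK with iv 1 mg/kg and po 10 mg/kg, oral dose as a suspension in 1% methylcellulose 400cp + 0.1% Poloxamer 188. Plasma clearance (total and unbound), iv t1/2 and oral bioavailability F were derived from the iv and po profiles.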

The nature of series [7]: In vivo inverse agonist activity at RORgamma in MOG(35-55) peptide/PTX-induced mechanistic C57BL/6 mouse model assessed as anti-CD3 induced IL-22 level in serum at 100 mg/kg, po dosed for 5 days during MOG/PTX priming and followed by 45 mins prior to anti-CD3 challenge and measured after 2 hrs relative to control. Format: functional. The conditions noted are these: time 5 day. In outline: as §1

Series [8] concerns the target T1, Nuclear receptor ROR-gamma (Homo sapiens, UniProt P51449).
T1 sequence (P51449 whole entry): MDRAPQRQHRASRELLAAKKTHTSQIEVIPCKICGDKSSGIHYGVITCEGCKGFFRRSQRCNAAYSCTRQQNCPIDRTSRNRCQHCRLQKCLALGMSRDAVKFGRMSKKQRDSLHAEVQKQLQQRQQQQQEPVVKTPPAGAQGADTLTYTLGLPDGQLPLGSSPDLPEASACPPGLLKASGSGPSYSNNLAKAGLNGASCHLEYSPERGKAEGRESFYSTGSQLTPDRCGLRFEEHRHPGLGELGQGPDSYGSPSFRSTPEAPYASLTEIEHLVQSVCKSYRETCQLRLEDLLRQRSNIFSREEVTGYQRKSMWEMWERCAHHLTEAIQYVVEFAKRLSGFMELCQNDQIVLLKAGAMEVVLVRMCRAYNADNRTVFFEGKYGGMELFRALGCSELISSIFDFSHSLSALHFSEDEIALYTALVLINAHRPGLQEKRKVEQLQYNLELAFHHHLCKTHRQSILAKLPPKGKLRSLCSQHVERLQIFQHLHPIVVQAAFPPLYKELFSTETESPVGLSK
Briefly: Inverse agonist activity at RORgamma in human CD4+ T cells assessed as inhibition of IL17A secretion after 72 hrs by ELISA. Format: cell-based, CD4+ve Th. Background: An ELISA detects its analyte on a solid surface through an enzyme-linked reagent.

Series [9] can be described thus: Ratio of AUClast in mouse at 30 mg/kg, po to AUClast in mouse at 10 mg/kg, po. The conditions noted are these: in vivo. Format: ADME, organism-based. The method, boiled down: (§3)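 Mice dosed orally at 10, 30 or 100 mg/kg as a suspension in 1% methylcellulose 400cp + 0.1% Poloxamer (188). Tmax, Cmax, AUClast and oral t1/2 were taken from plasma concentration–time profiles. Ratios are the value at each dose over the value at 10 mg/kg.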

Series [10] is described as follows: In vivo inverse agonist activity at RORgamma in MOG(35-55) peptide/PTX-induced mechanistic C57BL/6 mouse model assessed as anti-CD3 induced IFNgamma level in serum at 30 mg/kg, po dosed for 5 days during MOG/PTX priming and followed by 45 mins prior to anti-CD3 challenge and measured after 2 hrs relative to control. Format: functional. The conditions noted are these: time 5 day. The method, boiled down: as §1

Series [11] in a line: In vivo inverse agonist activity at RORgamma in MOG(35-55) peptide/PTX-induced mechanistic C57BL/6 mouse model assessed as anti-CD3 induced IL-17A level in serum at 10 mg/kg, po dosed for 5 days during MOG/PTX priming and followed by 45 mins prior to anti-CD3 challenge and measured after 2 hrs relative to control. It is filed as functional. The conditions noted are these: time 5 day. The method, boiled down:
as §1

Series [12] is described as follows: In vivo inverse agonist activity at RORgamma in MOG(35-55) peptide/PTX-induced mechanistic C57BL/6 mouse model assessed as anti-CD3 induced IL-6 level in serum at 30 mg/kg, po dosed for 5 days during MOG/PTX priming and followed by 45 mins prior to anti-CD3 challenge and measured after 2 hrs relative to control. Format: functional. The conditions noted are these: time 5 day. The method, boiled down: as §1

Series [13] can be described thus: In vivo inverse agonist activity at RORgamma in MOG(35-55) peptide/PTX-induced mechanistic C57BL/6 mouse model assessed as anti-CD3 induced TNFalpha level in serum at 10 mg/kg, po dosed for 5 days during MOG/PTX priming and followed by 45 mins prior to anti-CD3 challenge and measured after 2 hrs relative to control. Format: functional. To be noted: time 5 day. The method, boiled down: as §1

The test system of series [14] is Mus musculus. Briefly: Immunosuppressive activity in PLP (139 to 151 residues)-induced experimental autoimmune encephalomyelitis mouse model assessed as incidence of disease at 30 mg/kg, po administered bid starting from immunization relative to control. Format: functional. The method, boiled down:
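EAE induced in mice by immunization with proteolipid protein peptide PLP139-151; ascending paralysis develops 10–12 days post-immunization. Compound dosed orally b.i.d. starting from immunization. Disease onset/incidence scored relative to control.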

Series [15] is described as follows: Half life in mouse at 1 mg/kg, iv. Format: ADME, organism-based. The conditions noted are these: in vivo. In outline:
as §2

Series [16] can be described thus: Ratio of AUClast in mouse at 100 mg/kg, po to AUClast in mouse at 10 mg/kg, po. Format: ADME, organism-based. To be noted: in vivo. The method, boiled down:
as §3

A short description of series [17]: Cmax in mouse at 10 mg/kg, po. Format: ADME, organism-based. More on the design: route oral, dose 10 mg/kg. To be noted: in vivo. The method, boiled down:
as §3

The nature of series [18]: AUClast in mouse at 30 mg/kg, po. It is filed as ADME, organism-based. More on the design: time 0 - last, route oral, dose 30 mg/kg. To be noted: in vivo. In outline:
as §3

CYP2C9, sequence (P11712 whole entry): as the sequence (P11712 whole entry) above

Turning to `CNC(=O)[C@@H]1CCCN1S(=O)(=O)c1ccc(Cl)c(COc2cccc3c(-c4cncn4C)cc(C(C)C)nc23)c1Cl`, the Activity in [1] is 807%; in series [3] it was 66%; in the series on Mus musculus [4], “Dose-dependent effect”; in series [5], -49%; in [7], -45%; in series [10], -45%. In addition, the Activity was -23% in series [11], -56% in series [12], -22% in [13] and 100% in the series on Mus musculus [14]. For the same compound, the Fm on Cytochrome P450 2C9 is reported as 6%. The figures for the Ratio in [2], in [9] and in series [16] were 3.5, 8.8 and 58, respectively. At 1 µM the inhibition against CYP2C9 was 100%. In addition, the bioavailability (usually dose-corrected exposure relative to a reference, in per cent) in [6] is 64%. For the same compound, in series [8], the EC50 (commonly the concentration that produces a half-maximal response) was 150 nM. In [15], the half-life (commonly how long it takes for the measured level to halve) is 9.6 min. In series [17], the concentration peaked (Cmax) at 3320 ng/mL. Further, the AUC(0-t) (usually exposure summed from dosing to a finite time, without extrapolation to infinity) in [18] was 34200 ng·h/mL.
